A word on the LD50: it is the dose expected to kill half of the subjects tested. A higher LD50 goes with a less toxic substance. The ED50 is the dose that gives a 50% effect, or the effect in half of the subjects. Low values mean an effect at a small dose, high ones a need for a large dose.

Molecules are shown by their SMILES. Bounds are passed on as bounds.

The test system of data set [1] is Mus musculus. Put plainly: Dose influencing (+/-) the spontaneous motility in mice, administered intraperitoneally (ip). The class given is functional. The method in brief:
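CFLP male mice, 10/group. Spontaneous motility recorded in a circuit-closing apparatus, no amphetamine. Compounds given 15 or 30 min before testing. Vehicle controls. Minimum dose raising (+) or lowering (−) motility, ip.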

Data set [2] is described as follows: Lethal effect was determined in mice. Particulars: mouse, in vivo. The class given is ADME, organism-based. The method in brief:
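Male CFLP (Swiss) mice, 18–22 g, dosed sc. Vehicle was physiological saline, with Tween-80 added for some compounds in this determination; controls received the solvent. LD50 in mg/kg determined.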

The species named for data set [3] is Mus musculus. Put plainly: Amphetamine induced motility in mice. The class given is functional.
Data set [4] is filed under the species Felis catus. Put plainly: Compound was tested for potentiating the dopamine-induced hypotension in cats. Type of data set: functional.
For data set [5], the species on record is Mus musculus. Description: Inhibitory activity against reserpine hypothermia in mice. The class given is functional. The method in brief: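 Mice (male CFLP, 18–22 g, 10/group) given reserpine 1 mg/kg ip 3 h before testing. Rectal temperature read with a thermistor probe. Compounds given sc 15 or 30 min before testing. Minimum effective dose.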
The species entered for data set [6] is Mus musculus. Description: Compound was evaluated for the inhibitory activity against Tetrabenazine ptosis in mice. Type of data set: functional. The gist of the method:
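CFLP male mice, 18–22 g, 10/group. Tetrabenazine 35 mg/kg ip at −20 min. Ptosis rated by an observer blind to treatment. Compounds given sc 15 or 30 min beforehand. Controls received the vehicle. ED50 with range.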

Data set [7] is filed under the species Felis catus. Put plainly: Compound was tested for potentiating the dopamine-induced hypotension in cats. The class given is functional.
For data set [8], the species on record is Mus musculus. Description: Compound was evaluated for the inhibitory activity against tetrabenazine catalepsy in mice. Type of data set: functional. The method in brief: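 Male CFLP (Swiss) mice, 18–22 g, 10/group. Tetrabenazine 25 mg/kg ip, 30 min before testing. Catalepsy scored on a vertical grid. Compounds given sc 15 or 30 min before testing. Controls received the vehicle. ED50 with range.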

For data set [9], the target named is Sodium-dependent dopamine transporter (Mus musculus) (UniProt Q61327). Description: Compound was evaluated for the inhibitory activity against Haloperidol catalepsy in mice. Type of data set: functional. The gist of the method:
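Male CFLP (Swiss) mice, 18–22 g, 10/group. Haloperidol 5 mg/kg ip, 60 min. Catalepsy tested on a vertical grid. Compounds given sc 15 or 30 min before testing, in saline or the listed vehicles. Controls received the vehicle. ED50 with range.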

Data set [10] has as its target Sodium-dependent dopamine transporter (Rattus norvegicus) (UniProt P23977). Put plainly: Inhibitory activity against inducing stereotypy in rats. Type of data set: functional. The method in brief:
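Male CFY (Sprague-Dawley) rats. Animals showing stereotypy were placed in an activity meter. Doses giving 5 times control motility were determined. Minimum effective dose, sc.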

In data set [11] the test system is Mus musculus. Description: Compound was evaluated for the dose influencing (+/-) the amphetamine induced motility in mice, administered intraperitoneally (ip). Type of data set: functional.
In data set [12] the test system is Mus musculus. Put plainly: Inhibitory activity against tetrabenazine catalepsy in mice (sc). Type of data set: functional.
Data set [13] relates to Mus musculus. Description: Inhibition of tetrabenazine ptosis in mice (sc). Type of data set: functional.

Chain of Sodium-dependent dopamine transporter (Mus musculus) (Q61327 whole entry): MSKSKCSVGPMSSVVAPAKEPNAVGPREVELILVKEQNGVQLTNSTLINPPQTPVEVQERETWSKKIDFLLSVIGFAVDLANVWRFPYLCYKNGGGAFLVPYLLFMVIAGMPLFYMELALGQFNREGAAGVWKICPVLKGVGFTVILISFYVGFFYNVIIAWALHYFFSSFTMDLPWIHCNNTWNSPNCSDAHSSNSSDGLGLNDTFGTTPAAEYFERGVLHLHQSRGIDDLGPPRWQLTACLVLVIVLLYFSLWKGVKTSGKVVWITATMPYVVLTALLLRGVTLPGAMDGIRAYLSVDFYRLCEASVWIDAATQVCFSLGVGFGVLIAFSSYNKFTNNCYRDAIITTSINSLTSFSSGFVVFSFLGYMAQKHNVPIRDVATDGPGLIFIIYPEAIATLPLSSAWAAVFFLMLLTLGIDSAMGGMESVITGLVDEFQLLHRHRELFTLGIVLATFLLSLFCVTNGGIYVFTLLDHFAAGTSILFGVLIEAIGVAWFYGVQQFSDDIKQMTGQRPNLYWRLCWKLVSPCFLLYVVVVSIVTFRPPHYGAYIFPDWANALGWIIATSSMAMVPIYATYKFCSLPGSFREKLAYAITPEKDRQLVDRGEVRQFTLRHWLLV
Chain of Sodium-dependent dopamine transporter (Rattus norvegicus) (P23977 whole entry): as the sequence (Q61327 whole entry) above, with P21S, V57A, S194A, R600H, V619L counted along it

Take `CN1Cc2c(N)cccc2C(c2ccccc2)C1` (stereo unspecified) [NOMIFENSINE]: the figures for the EDmin in data set [1], in [3] and in data set [4] were 10 mg/kg, over 5 mg/kg and 0.5 mg/kg, respectively. This compound also had an LD50 in [2] of 336 mg/kg.
`CN1Cc2c(NC(=O)CCl)cccc2C(c2ccccc2)C1` (stereo unspecified): the EDmin in data set [5] is over 30 mg/kg; in [1], 20 mg/kg; in data set [7], 1 mg/kg; in [3], 10 mg/kg; in [10] it was 8 mg/kg. The ED50 in [6] stood at 3 mg/kg; in data set [8], 10 mg/kg; in data set [9], 10 mg/kg. This compound also yielded an LD50 in data set [2] of 94 mg/kg.
On to `CN1Cc2c(NC(=O)OCCCl)cccc2C(c2ccccc2)C1` (stereo unspecified), for which the EDmin in data set [5] was 20 mg/kg; in data set [1], over 20 mg/kg; in data set [7], 2 mg/kg; in data set [3], 5 mg/kg; in data set [10] it was over 20.5 mg/kg. For the same compound, the ED50 in data set [6] was 2.5 mg/kg; in [8] it was 9 mg/kg; in data set [9], 11 mg/kg. The median lethal dose (LD50) in data set [2] amounted to 160 mg/kg.
Take `Cc1ccc(C2CN(C)Cc3c(N)cccc32)cc1` (stereo unspecified): the EDmin in [5] was found to be 2 mg/kg; in data set [1], 15 mg/kg; in data set [11] it was 10 mg/kg; in data set [7] it was 0.2 mg/kg. Further, the LD50 in data set [2] was found to be 800 mg/kg. Moreover, the ED50 is 1.6 mg/kg in data set [12] and about 1.2 mg/kg in data set [13].
Regarding `CCCCNC(=O)Nc1cccc2c1CN(C)CC2c1ccccc1` (stereo unspecified), the EDmin in [5] is over 40 mg/kg; in data set [1], 80 mg/kg; in data set [7] it was 2 mg/kg; in [3], 80 mg/kg; in [10], over 83 mg/kg. Further, the LD50 in [2] was found to be 430 mg/kg. The ED50 in data set [12] is about 40 mg/kg; in [13] it was 23 mg/kg.
Regarding `CN1Cc2c(NC(=O)CCCl)cccc2C(c2ccccc2)C1` (stereo unspecified), the EDmin in [5] was over 30 mg/kg; in data set [1], over 30 mg/kg; in data set [7] it was 1 mg/kg; in [3] it was over 15 mg/kg; in data set [10] it was 20.5 mg/kg. Further, the values for the ED50 in data set [6], in data set [8] and in [9] were 8.8 mg/kg, over 30 mg/kg and 19 mg/kg, respectively. The LD50 in data set [2] was determined as 89 mg/kg.
